{"source": "ChEMBL document CHEMBL2040739", "about": "“Effect of phosphodiesterase 7 (PDE7) inhibitors in experimental autoimmune encephalomyelitis mice. Discovery of a new chemically diverse family of compounds” (J Med Chem, 2012)", "key": {"[1]": {"molecular_target": "T1, High affinity 3',5'-cyclic-AMP phosphodiesterase 7A (Homo sapiens, UniProt Q13946)", "T1 sequence (Q13946 whole entry)": "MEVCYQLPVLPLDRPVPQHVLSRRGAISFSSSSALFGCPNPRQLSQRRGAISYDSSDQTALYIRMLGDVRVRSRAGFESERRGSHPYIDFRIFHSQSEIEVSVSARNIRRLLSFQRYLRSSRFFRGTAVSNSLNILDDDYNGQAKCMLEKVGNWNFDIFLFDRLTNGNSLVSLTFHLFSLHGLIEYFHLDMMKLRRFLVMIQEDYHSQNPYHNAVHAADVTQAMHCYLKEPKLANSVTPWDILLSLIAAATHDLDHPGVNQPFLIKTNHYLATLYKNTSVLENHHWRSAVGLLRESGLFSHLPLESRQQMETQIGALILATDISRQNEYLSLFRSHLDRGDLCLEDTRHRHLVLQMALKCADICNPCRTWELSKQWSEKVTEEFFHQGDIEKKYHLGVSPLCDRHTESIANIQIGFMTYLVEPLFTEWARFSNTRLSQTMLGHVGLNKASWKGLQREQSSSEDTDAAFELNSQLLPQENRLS", "test": "Inhibition of human recombinant PDE7A1-mediated [3H]cAMP hydrolysis at 10 uM after 20 mins by scintillation proximity assay", "in_short": "(§1)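 Scintillation proximity assay with human recombinant full-length enzyme: PDE7A1 or PDE3A at 0.02 unit, or PDE7B at 0.5 unit. Enzyme incubated with 5 nCi [3H]cAMP for 20 min at 30 °C. SPA beads added, shaken 1 h at room temperature, then settled 30 min before counting. Single-point screens at 10 μM run in duplicate. IC50 from a sigmoidal dose−response fit.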"}, "[2]": {"test": "Cytotoxicity against rat microglia cells at 5 to 10 uM after 16 hrs by MTT assay", "format": "cell-based", "in_short": "(§2)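 Primary neonatal rat cortical astrocytes or microglia, after 1 week in culture, exposed to compound for 16 h. MTT at 0.5 mg/mL for 4 h, then solubilized in 10% SDS/0.01 M HCl for 12 h in the dark. Absorbance read at 595 nm. Six replications in three experiments.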"}, "[3]": {"molecular_target": "T2, cGMP-inhibited 3',5'-cyclic phosphodiesterase 3A (Homo sapiens, UniProt Q14432)", "T2 sequence (Q14432 whole entry)": "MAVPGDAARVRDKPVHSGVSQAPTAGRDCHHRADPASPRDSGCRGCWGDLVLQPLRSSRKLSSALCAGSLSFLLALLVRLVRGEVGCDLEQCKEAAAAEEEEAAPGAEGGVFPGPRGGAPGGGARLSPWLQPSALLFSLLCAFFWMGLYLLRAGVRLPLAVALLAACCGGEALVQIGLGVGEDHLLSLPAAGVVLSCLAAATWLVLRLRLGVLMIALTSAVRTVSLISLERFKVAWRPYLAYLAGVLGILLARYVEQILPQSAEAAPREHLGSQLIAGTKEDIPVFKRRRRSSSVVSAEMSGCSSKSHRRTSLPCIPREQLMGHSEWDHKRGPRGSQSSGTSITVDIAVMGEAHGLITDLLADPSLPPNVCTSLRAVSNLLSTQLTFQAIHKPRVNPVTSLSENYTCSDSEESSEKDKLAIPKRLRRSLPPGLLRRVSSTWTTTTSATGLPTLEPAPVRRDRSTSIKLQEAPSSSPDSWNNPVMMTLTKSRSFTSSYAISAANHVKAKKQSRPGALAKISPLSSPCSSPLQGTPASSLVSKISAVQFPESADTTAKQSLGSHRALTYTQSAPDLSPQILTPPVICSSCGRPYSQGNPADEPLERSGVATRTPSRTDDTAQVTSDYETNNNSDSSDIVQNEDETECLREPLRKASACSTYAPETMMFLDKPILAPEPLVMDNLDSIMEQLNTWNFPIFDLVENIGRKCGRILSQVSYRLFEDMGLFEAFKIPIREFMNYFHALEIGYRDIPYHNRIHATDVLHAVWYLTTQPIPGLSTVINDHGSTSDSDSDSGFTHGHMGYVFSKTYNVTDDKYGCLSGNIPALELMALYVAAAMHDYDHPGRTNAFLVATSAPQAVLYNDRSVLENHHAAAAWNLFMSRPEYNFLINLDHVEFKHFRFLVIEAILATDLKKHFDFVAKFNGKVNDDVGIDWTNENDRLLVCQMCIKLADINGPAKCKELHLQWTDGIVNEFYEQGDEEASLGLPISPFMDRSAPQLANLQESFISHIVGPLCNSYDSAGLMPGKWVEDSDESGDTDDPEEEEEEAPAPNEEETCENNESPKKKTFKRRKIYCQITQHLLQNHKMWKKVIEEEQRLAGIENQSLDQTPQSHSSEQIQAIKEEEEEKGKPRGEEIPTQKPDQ", "test": "Inhibition of human recombinant PDE3A-mediated [3H]cAMP hydrolysis at 10 uM after 20 mins by scintillation proximity assay", "in_short": "as §1"}, "[4]": {"test": "Cytotoxicity against rat astrocytes at 5 to 10 uM after 16 hrs by MTT assay", "format": "cell-based", "details": "astrocyte", "in_short": "as §2"}, "[5]": {"system": "Astrocyte", "test": "Antiinflammatory activity in rat astrocytes assessed as inhibition of LPS-induced nitrite production at 5 to 10 uM incubated for 1 hr prior to LPS-challenge measured after 24 hrs by Griess method", "format": "functional, cell-based", "in_short": "(§3)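 Glial cells from neonatal rat cerebral cortex; microglia and astrocytes separated by shaking and cultured 1 week. Purity >98% by OX42 and GFAP staining. Microglia kept with 10 ng/mL GM-CSF. Cells given compound for 1 h, then LPS (10 μg/mL) for 24 h. Nitrite in the supernatant measured by Griess reaction at 492/540 nm. Mean ± SD of six replications in three experiments.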"}, "[6]": {"molecular_target": "T2, cGMP-inhibited 3',5'-cyclic phosphodiesterase 3A", "test": "Inhibition of human recombinant PDE3A-mediated [3H]cAMP hydrolysis after 20 mins by scintillation proximity assay", "in_short": "as §1"}, "[7]": {"molecular_target": "T1, High affinity 3',5'-cyclic-AMP phosphodiesterase 7A", "test": "Inhibition of human recombinant PDE7A1-mediated [3H]cAMP hydrolysis after 20 mins by scintillation proximity assay", "in_short": "as §1"}, "[8]": {"organism": "Homo sapiens", "test": "Selectivity index, ratio of IC50 for human recombinant PDE7A1 to IC50 for human recombinant PDE3A", "in_short": "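Ratio of IC50 values for PDE7A1 and PDE3A, each obtained by scintillation proximity assay with [3H]cAMP for 20 min at 30 °C.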"}, "[9]": {"system": "Microglia", "test": "Antiinflammatory activity in rat microglia cells assessed as inhibition of LPS-induced nitrite production at 5 to 10 uM incubated for 1 hr prior to LPS-challenge measured after 24 hrs by Griess method", "format": "functional, cell-based", "in_short": "as §3"}, "[10]": {"molecular_target": "T1, High affinity 3',5'-cyclic-AMP phosphodiesterase 7A", "test": "Inhibition of PDE7A1"}, "[11]": {"molecular_target": "T1, High affinity 3',5'-cyclic-AMP phosphodiesterase 7A", "test": "Competitive inhibition of human recombinant PDE7A1 using 5 nM to 2 uM cAMP as substrate by Lineweaver-Burk plot analysis", "in_short": "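PDE7A1 scintillation proximity assay with unlabeled cAMP varied from 5 nM to 2 μM, against fixed [3H]cAMP tracer. Two inhibitor concentrations tested, with AMP formation measured. Data analysed by Lineweaver−Burk plots. Triplicate measurements, mean ± SEM.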"}, "[12]": {"system": "Astrocyte", "test": "Antiinflammatory activity in rat astrocytes assessed as inhibition of LPS-induced nitrite production at 30 uM incubated for 1 hr prior to LPS-challenge measured after 24 hrs by Griess method", "format": "functional, cell-based", "in_short": "as §3"}, "[13]": {"molecular_target": "T3, High affinity 3',5'-cyclic-AMP phosphodiesterase 7A (Mus musculus) (UniProt P70453)", "T3 sequence (whole entry)": "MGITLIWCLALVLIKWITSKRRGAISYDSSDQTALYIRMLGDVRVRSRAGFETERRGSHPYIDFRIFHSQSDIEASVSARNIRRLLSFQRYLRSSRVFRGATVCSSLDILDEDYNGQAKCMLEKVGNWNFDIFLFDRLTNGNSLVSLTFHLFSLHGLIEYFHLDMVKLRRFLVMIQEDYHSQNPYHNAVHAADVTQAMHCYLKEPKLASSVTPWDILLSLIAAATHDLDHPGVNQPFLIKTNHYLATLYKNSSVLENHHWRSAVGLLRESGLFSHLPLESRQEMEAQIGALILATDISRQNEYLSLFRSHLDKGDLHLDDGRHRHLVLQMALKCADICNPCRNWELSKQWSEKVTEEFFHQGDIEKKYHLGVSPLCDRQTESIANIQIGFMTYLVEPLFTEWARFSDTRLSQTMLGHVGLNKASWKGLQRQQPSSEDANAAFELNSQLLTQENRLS", "test": "Inhibition of PDE7A1 in mouse RAW cells assessed as increase in cAMP level at 10 to 30 uM after 60 mins by enzyme immunoassay", "format": "cell-based", "in_short": "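RAW cells seeded at 3 × 10^4 per well and incubated overnight. Compound added for 60 min at 10 or 30 μM. Intracellular cAMP quantified by enzyme immunoassay kit.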"}, "[14]": {"system": "Microglia", "test": "Antiinflammatory activity in rat microglia cells assessed as inhibition of LPS-induced nitrite production at 30 uM incubated for 1 hr prior to LPS-challenge measured after 24 hrs by Griess method", "format": "functional, cell-based", "in_short": "as §3"}}, "note": "Calls of active or inactive are those of the source. No cut-off for these calls is given here."}
{"smiles": "CCOc1cc(COC(=O)c2ccc(-c3ccccc3)o2)cc(OCC)c1OCC", "values": [{"measurement": "inhibition", "setting": "[1]", "result": 30.8, "unit": "%"}]}
{"smiles": "CCOc1cc(C(=O)OCc2ccc(-c3ccccc3)o2)cc(OCC)c1OCC", "values": [{"measurement": "Activity", "setting": "[2]", "result": "Non-toxic"}, {"measurement": "inhibition", "setting": "[3]", "result": 3, "unit": "%"}, {"measurement": "Activity", "setting": "[4]", "result": "Non-toxic"}, {"measurement": "inhibition", "setting": "[1]", "result": 48.8, "unit": "%"}, {"measurement": "Activity", "setting": "[5]", "result": "Active"}, {"measurement": "IC50", "setting": "[6]", "result": 104, "unit": "µM"}, {"measurement": "IC50", "setting": "[7]", "result": 12.3, "unit": "µM"}, {"measurement": "Ratio IC50", "setting": "[8]", "result": 0.12}, {"measurement": "Activity", "setting": "[9]", "result": "Active"}]}
{"smiles": "COc1cc(COC(=O)c2ccc(-c3ccc(Cl)cc3Cl)o2)cc(OC)c1OC", "values": [{"measurement": "inhibition", "setting": "[1]", "result": 38.3, "unit": "%"}]}
{"smiles": "CCOC(=O)c1sc(NC(=O)C(CC)OC(=O)C(CC(C)C)NC(=O)c2ccccc2)nc1C", "note": "(stereo not given)", "values": [{"measurement": "IC50", "setting": "[10]", "result": 0.86, "unit": "µM"}]}
{"smiles": "CC1CCCCC1NC(=O)C(c1ccccc1Cl)N(CCc1ccccc1Cl)C(=O)CCl", "note": "(stereo not given)", "values": [{"measurement": "IC50", "setting": "[10]", "result": 0.88, "unit": "µM"}]}
{"smiles": "COc1ccc(COC(=O)c2ccc(-c3ccccc3)o2)cc1", "values": [{"measurement": "inhibition", "setting": "[1]", "result": 44.8, "unit": "%"}]}
{"smiles": "CCOc1cc(C(=O)OCc2ccc(-c3ccc(C)cc3)o2)cc(OCC)c1OCC", "values": [{"measurement": "inhibition", "setting": "[1]", "result": 16.4, "unit": "%"}]}
{"smiles": "COc1cc(COC(=O)c2ccc(-c3cc(C(F)(F)F)ccc3Cl)o2)cc(OC)c1OC", "values": [{"measurement": "inhibition", "setting": "[1]", "result": 8, "unit": "%"}]}
{"smiles": "COc1cc(COC(=O)c2ccc(-c3ccc(C)cc3[N+](=O)[O-])o2)cc(OC)c1OC", "values": [{"measurement": "inhibition", "setting": "[1]", "result": 28.8, "unit": "%"}]}
{"smiles": "COc1cc(CNC(=O)c2ccc(-c3ccc(C)cc3[N+](=O)[O-])o2)cc(OC)c1OC", "values": [{"measurement": "Activity", "setting": "[2]", "result": "Non-toxic"}, {"measurement": "inhibition", "setting": "[3]", "result": 49.6, "unit": "%"}, {"measurement": "Activity", "setting": "[4]", "result": "Non-toxic"}, {"measurement": "inhibition", "setting": "[1]", "result": 70.5, "unit": "%"}, {"measurement": "Activity", "setting": "[5]", "result": "Active"}, {"measurement": "IC50", "setting": "[6]", "result": 3.9, "unit": "µM"}, {"measurement": "IC50", "setting": "[7]", "result": 3.2, "unit": "µM"}, {"measurement": "Ratio IC50", "setting": "[8]", "result": 0.82}, {"measurement": "Ki", "setting": "[11]", "result": 7.22, "unit": "µM"}, {"measurement": "Activity", "setting": "[9]", "result": "Active"}]}
{"smiles": "Cc1ccc([N+](=O)[O-])cc1S(=O)(=O)N(C)C", "values": [{"measurement": "Activity", "setting": "[12]", "result": "Active"}, {"measurement": "inhibition", "setting": "[13]", "result": "Active"}, {"measurement": "IC50", "setting": "[7]", "result": 0.09, "unit": "µM"}, {"measurement": "Activity", "setting": "[14]", "result": "Active"}]}
{"smiles": "COc1ccc(-c2ccc(C(=O)OCc3cc(OC)c(OC)c(OC)c3)o2)cc1", "values": [{"measurement": "inhibition", "setting": "[1]", "result": 14, "unit": "%"}]}
{"smiles": "COc1cc(COC(=O)c2ccc(-c3ccccc3Cl)o2)cc(OC)c1OC", "values": [{"measurement": "inhibition", "setting": "[1]", "result": 34.6, "unit": "%"}]}
{"smiles": "COc1cc(C(=O)OCc2ccc(-c3ccc([N+](=O)[O-])cc3)o2)cc(OC)c1OC", "values": [{"measurement": "inhibition", "setting": "[1]", "result": 49.5, "unit": "%"}, {"measurement": "IC50", "setting": "[7]", "result": 33.4, "unit": "µM"}]}
{"smiles": "COc1cc(C(=O)OCc2ccc(-c3ccc(Cl)cc3Cl)o2)cc(OC)c1OC", "values": [{"measurement": "inhibition", "setting": "[1]", "result": 24.4, "unit": "%"}]}
{"smiles": "COc1cc(COC(=O)c2ccc(-c3ccccc3C(F)(F)F)o2)cc(OC)c1OC", "values": [{"measurement": "Activity", "setting": "[2]", "result": "Non-toxic"}, {"measurement": "inhibition", "setting": "[3]", "result": 74.9, "unit": "%"}, {"measurement": "Activity", "setting": "[4]", "result": "Non-toxic"}, {"measurement": "inhibition", "setting": "[1]", "result": 54.9, "unit": "%"}, {"measurement": "Activity", "setting": "[5]", "result": "Active"}, {"measurement": "IC50", "setting": "[6]", "result": 1.8, "unit": "µM"}, {"measurement": "IC50", "setting": "[7]", "result": 2.63, "unit": "µM"}, {"measurement": "Ratio IC50", "setting": "[8]", "result": 1.44}, {"measurement": "Activity", "setting": "[9]", "result": "Active"}]}
